Legend:
MCF7 = experiment: Growth inhibition of human MCF7 cells after 72 hrs by MTT assay; assay type: functional; conditions: MCF7, 72 h
Method in brief: (§1)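 Cancer cells exposed to compounds for 72 h; growth measured by MTT assay. GI50 is the concentration giving 50% growth inhibition, highest concentration tested 100 μM. Mean ± SD of at least two independent experiments.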

A549 = experiment: Growth inhibition of human A549 cells after 72 hrs by MTT assay; assay type: functional, cell-based; conditions: A549, 72 h; method in brief: as §1
[1] = Inhibition of CREB (unknown origin) expressed in HEK293T cells assessed as reduction in CREB-mediated gene tanscription after 5 hrs by luciferase reporter gene assay; assay type: cell-based; conditions: Homo sapiens, HEK-293T
Method in brief: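 CREB-Renilla luciferase reporter assay in living HEK 293T cells measuring CREB-mediated gene transcription. Highest concentration tested 50 μM. IC50 given as mean ± SD of at least two independent experiments.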

MDA-MB-468 = experiment: Growth inhibition of human MDA-MB-468 cells after 72 hrs by MTT assay; assay type: functional; conditions: MDA-MB-468, 72 h; method in brief: as §1
MDA-MB-231 = experiment: Growth inhibition of human MDA-MB-231 cells after 72 hrs by MTT assay; assay type: functional; conditions: MDA-MB-231, 72 h; method in brief: as §1
[2] = Inhibition of CREB (unknown origin) assessed as reduction in KIX-KID interaction after 20 to 24 hrs by renilla luciferase complementation assay; design: species or system Homo sapiens
Method in brief: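 In vitro Renilla luciferase complementation assay of KIX–KID interaction, run at 4 °C. Highest concentration tested 50 μM. IC50 given as mean ± SD of at least two independent experiments.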

[3] = Aqueous solubility in water; assay type: physicochemical
[4] = Half life in Dulbecco's Modified eagle medium at pH 7.7 containing 10% fetal bovine serum; assay type: ADME; conditions: cattle, Dulbecco's Modified Eagle medium with 10% fetal bovine serum
Method in brief: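 Compound incubated at 37 °C in DMEM with 10% FBS. At set times an aliquot was mixed with 9 volumes of acetonitrile to precipitate protein, and the supernatant was analysed by RP-HPLC with UV detection at 254 nm against an internal standard.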

[5] = Drug level in PBS buffer treated with 2-(3-(3-Aminopropoxy)-2-naphthamido)-5-chlorophenyl 3-(3-Aminopropoxy)-2-naphthoate dihydrochloride at room temperature assessed as compound formation; assay type: physicochemical
Method in brief: (§2)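 Compound incubated in PBS at room temperature at pH 7.40, 6.98, 6.48 or 6.01. Aliquots taken at set times were analysed by RP-HPLC, and percent parent remaining was quantified per chromatogram. Data fitted to first-order kinetics to derive t1/2; mean ± SD of two independent experiments.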

HEK-293T = experiment: Inhibition of CREB in HEK293T cells assessed as reduction in forskolin-induced NR4A2 mRNA expression at 2.5 uM pre-incubated for 1 hrs before forskolin stimulation for 45 mins by RT-PCR method; assay type: cell-based; conditions: Homo sapiens
Method in brief: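 HEK 293T cells pretreated with compounds for 1 h, then forskolin added for a further 45 min. Endogenous NR4A2 mRNA quantified by qRT-PCR as relative level; significance by Student's t test.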

[6] = Retention time of the compound by HPLC method; assay type: physicochemical
[7] = Half life in PBS buffer at pH 6.48 by RP-HPLC method; assay type: ADME; method in brief: as §2
[8] = Half life in PBS buffer at pH 6.01 by RP-HPLC method; assay type: ADME; method in brief: as §2
[9] = Half life in PBS buffer at pH 6.98 by RP-HPLC method; assay type: ADME; method in brief: as §2
[10] = Half life in PBS buffer at pH 7.4 by RP-HPLC method; assay type: ADME; method in brief: as §2
[11] = Half life in PBS buffer at pH 7.4 at 4 degC by RP-HPLC method; assay type: ADME

## O=C(Nc1ccc(Cl)cc1)c1cc2ccccc2cc1O
MCF7
  GI50: 2.81 µM
A549
  IC50: 2.9 µM
[1]
  IC50: 2.29 µM
MDA-MB-468
  GI50: 1.46 µM
MDA-MB-231
  GI50: 2.35 µM
[2]
  IC50: 2.9 µM

## COc1cc2ccccc2cc1C(=O)Nc1ccc(Cl)cc1OC(=O)c1cc2ccccc2cc1OC
[3]
  solubility: < 100 µg/mL
A549
  IC50: 8.78 µM
[4]
  half-life: 20 h
[1]
  IC50: 1.95 µM
MDA-MB-468
  GI50: 8.11 µM
MDA-MB-231
  GI50: 23.5 µM
[2]
  IC50: 0.17 µM

## NCCCOc1cc2ccccc2cc1C(=O)Nc1ccc(Cl)cc1O
MCF7
  GI50: 1.85 µM
A549
  IC50: 2.73 µM
[1]
  IC50: 26.2 µM
MDA-MB-468
  GI50: 1.2 µM
MDA-MB-231
  GI50: 2.19 µM
[2]
  IC50: > 50 µM

## COc1cc2ccccc2cc1C(=O)Nc1ccc(Cl)cc1O
MCF7
  GI50: > 100 µM
A549
  IC50: > 100 µM
[1]
  IC50: > 50 µM
MDA-MB-468
  GI50: > 100 µM
MDA-MB-231
  GI50: > 100 µM
[2]
  IC50: > 50 µM

## Cl.NCCCOc1cc2ccccc2cc1C(=O)NCCCOc1cc2ccccc2cc1C(=O)Nc1ccc(Cl)cc1O
[5]
  Drug metabolism: metabolite_detected
MCF7
  GI50: 0.14 µM
[3]
  solubility: 120 µg/mL
A549
  IC50: 0.29 µM
HEK-293T
  fold change (FC): 10
[1]
  IC50: 2.22 µM
MDA-MB-468
  GI50: 0.22 µM
[6]
  Retention_time: 12.2 min
MDA-MB-231
  GI50: 0.37 µM
[2]
  IC50: 19.7 µM

## Cl.NCCCOc1cc2ccccc2cc1C(=O)Nc1ccc(Cl)cc1OC(=O)c1cc2ccccc2cc1OCCCN
[3]
  solubility: > 100000 µg/mL
A549
  IC50: 0.59 µM
HEK-293T
  fold change (FC): 10
[4]
  half-life: < 0.0833 h
[7]
  half-life: 1.91 h
[8]
  half-life: 7.46 h
[9]
  half-life: 0.628 h
[1]
  IC50: 2.27 µM
[10]
  half-life: 0.455 h
MDA-MB-468
  GI50: 0.33 µM
MDA-MB-231
  GI50: 1.3 µM
[11]
  half-life: 24 h
[2]
  IC50: 4.4 µM
